Data taken from ChEMBL document CHEMBL4706701, “Synthesis and biological activity of selenopsammaplin A and its analogues as antitumor agents with DOT1L inhibitory activity” (Bioorg Med Chem, 2021).
Activity calls are given as the source filed them.

What was measured:
[1] = biological target: Histone-lysine N-methyltransferase, H3 lysine-79 specific (Homo sapiens) (UniProt Q8TEK3); test: Inhibition of DOT1L in human MDA-MB-231 cells assessed as effect on histone H3 methylation at 50 to 200 nM by Western blot analysis; format: cell-based; conditions: dose 50-200 nM
Chain of Histone-lysine N-methyltransferase, H3 lysine-79 specific (Homo sapiens) (Q8TEK3 whole entry, looked up): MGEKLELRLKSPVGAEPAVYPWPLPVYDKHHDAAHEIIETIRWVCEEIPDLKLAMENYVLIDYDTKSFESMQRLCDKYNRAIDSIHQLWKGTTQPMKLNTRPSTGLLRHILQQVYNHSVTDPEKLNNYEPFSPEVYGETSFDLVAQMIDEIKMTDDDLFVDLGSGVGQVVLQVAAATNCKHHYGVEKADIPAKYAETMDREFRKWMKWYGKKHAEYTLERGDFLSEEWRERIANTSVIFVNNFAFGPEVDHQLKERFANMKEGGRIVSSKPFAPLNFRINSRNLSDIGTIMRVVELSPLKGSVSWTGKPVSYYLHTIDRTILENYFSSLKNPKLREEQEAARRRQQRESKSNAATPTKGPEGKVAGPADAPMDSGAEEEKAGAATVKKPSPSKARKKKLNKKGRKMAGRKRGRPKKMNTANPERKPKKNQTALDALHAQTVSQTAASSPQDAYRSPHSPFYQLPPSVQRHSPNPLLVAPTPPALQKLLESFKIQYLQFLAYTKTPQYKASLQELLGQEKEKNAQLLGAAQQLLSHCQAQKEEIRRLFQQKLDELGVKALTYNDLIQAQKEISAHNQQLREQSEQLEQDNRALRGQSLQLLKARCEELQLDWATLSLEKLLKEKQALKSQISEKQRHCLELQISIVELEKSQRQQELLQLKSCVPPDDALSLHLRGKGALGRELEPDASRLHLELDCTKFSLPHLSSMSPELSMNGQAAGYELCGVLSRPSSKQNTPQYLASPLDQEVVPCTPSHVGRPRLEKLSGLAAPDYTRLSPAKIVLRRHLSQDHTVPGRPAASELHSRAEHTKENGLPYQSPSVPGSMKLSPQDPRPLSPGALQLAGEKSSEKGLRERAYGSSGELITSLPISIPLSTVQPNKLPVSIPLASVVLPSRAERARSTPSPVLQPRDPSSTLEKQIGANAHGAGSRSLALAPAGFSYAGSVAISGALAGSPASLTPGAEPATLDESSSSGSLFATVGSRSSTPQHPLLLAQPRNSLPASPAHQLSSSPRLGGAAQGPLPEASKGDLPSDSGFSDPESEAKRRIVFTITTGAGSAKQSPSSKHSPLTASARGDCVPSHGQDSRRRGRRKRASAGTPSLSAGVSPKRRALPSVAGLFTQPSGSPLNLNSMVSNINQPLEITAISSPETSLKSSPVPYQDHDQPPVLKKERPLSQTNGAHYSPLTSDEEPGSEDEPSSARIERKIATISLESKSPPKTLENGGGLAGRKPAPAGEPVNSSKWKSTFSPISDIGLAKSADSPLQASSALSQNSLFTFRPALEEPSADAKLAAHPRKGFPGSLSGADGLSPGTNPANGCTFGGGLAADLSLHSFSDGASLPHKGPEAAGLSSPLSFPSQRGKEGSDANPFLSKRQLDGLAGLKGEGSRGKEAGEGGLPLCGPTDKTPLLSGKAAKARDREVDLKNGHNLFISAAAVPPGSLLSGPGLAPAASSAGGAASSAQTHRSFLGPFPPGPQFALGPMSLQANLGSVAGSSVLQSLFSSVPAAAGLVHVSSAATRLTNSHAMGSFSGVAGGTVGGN
Method in brief: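 MDA-MB-231 cell lysates in 2× SDS buffer, protein by BCA; 5–20 μg on 8–15% SDS-PAGE, transferred to PVDF, BSA-blocked and probed with antibodies to H3K4me2, H3K27me2, H3K36me2, H3K79me2 and total histone H3; ECL detection. Mean ± SD (n = 3), three separate experiments.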

MDA-MB-231 [2] = test: Antitumor activity against human MDA-MB-231 cells xenografted in BALB/c nu mouse assessed as down regulation of Ki67 expression in tumor tissue at 5 to 15 mg/kg, ip administered thrice per week for 38 days measured 1 week post last dose by H and E staining based immunohistochemical analysis; format: functional, organism-based; conditions: dose 5-15 mg/kg, time 45.0 day
Method in brief: (§1)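 Tumors and lungs from orthotopic MDA-MB-231/Luc nude mice (ip dosing three times weekly, 38 days) fixed in 4% PFA, paraffin-embedded, sectioned, antigen-retrieved. Lungs H&E-stained for metastatic cells; tumor sections immunostained for Ki67, H3K79me2, E-cadherin, vimentin with HRP detection, hematoxylin counterstain, imaged at 200×.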

A549 = test: Cytotoxicity against human A549 cells assessed as reduction in cell viability by SRB assay; format: functional, cell-based
Method in brief: (§2)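 Cells seeded in 96-well plates and exposed to compounds for the stated times. Zero-day controls were incubated 30 min. Cells were fixed and stained with 0.4% SRB in 1% acetic acid, and bound dye was dissolved in 10 mM Tris (pH 10.0). A515 was read, and IC50 was calculated by non-linear regression.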

MDA-MB-231 [3] = test: Antimetastatic activity against human MDA-MB-231 cells xenografted in BALB/c nu mouse assessed as up regulation of E-cadherin expression in tumor tissue at 5 to 15 mg/kg, ip administered thrice per week for 38 days measured 1 week post last dose by H and E staining based immunohistochemical analysis; format: functional, organism-based; conditions: dose 5-15 mg/kg, time 45.0 day; method in brief: as §1
MDA-MB-231 [4] = test: Antimigratory activity in human MDA-MB-231 cells assessed as suppression of wound closure after 24 hrs by microscopic analysis; format: functional, cell-based; conditions: dose 50-400 nM
Method in brief: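 MDA-MB-231 monolayers at 80–90% confluence scratched with a pipette tip, washed with PBS, then kept 24 h in medium with 1% FBS plus compound at various concentrations. Wounds photographed at 0 and 24 h; area measured by image analysis and expressed as wound healing (%) relative to the 0 h area. Mean ± SD (n = 3), three separate experiments.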

[5] = Toxicity in human MDA-MB-231 cells xenografted BALB/c nu mouse assessed as change in body weight at 5 to 15 mg/kg, ip administered thrice per week for 38 days measured once per week during compound dosing; format: organism-based; conditions: in vivo, 912 h, dose 5-15 mg/kg, time 38 day
Method in brief: (§3)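 Female BALB/c-nu mice, 5–6 weeks old, received 1 × 10⁷ luciferase-expressing MDA-MB-231 cells in 50:50 DMEM/Matrigel into the fourth fat pad. At day 10, mice were randomized into groups of six. Dosing was i.p. three times weekly for 38 days, in vehicle EtOH/Cremophor/saline 5:5:90. Body weight was recorded weekly, and toxicity was judged by lethality and weight loss.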

MDA-MB-231 [6] = test: Down regulation of ZEB1 mRNA expression in human MDA-MB-231 cells at 50 to 200 nM measured after 24 hrs by RT-PCR analysis; format: functional, cell-based; conditions: dose 50-200 nM
MDA-MB-231 [7] = test: Down regulation of VIM mRNA expression in human MDA-MB-231 cells at 50 to 200 nM measured after 24 hrs by RT-PCR analysis; format: functional, cell-based; conditions: dose 50-200 nM
MDA-MB-231 [8] = test: Antitumor activity against human MDA-MB-231 cells xenografted in ip dosed BALB/c nu mouse assessed as down regulation of H3K79me2 expression in tumor tissue administered thrice per week for 38 days measured 1 week post last dose by Western blot analysis; format: functional, organism-based; conditions: dose 5-15 mg/kg, time 45.0 day
Method in brief: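 Frozen tumor portions from the orthotopic MDA-MB-231 nude mouse study homogenized in complete lysis buffer; protein by Bradford assay. Western blotting for H3K79me2, E-cadherin and vimentin, β-actin internal control, band intensities semi-quantified; three separate experiments.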

[9] = Toxicity in human MDA-MB-231 cells xenografted BALB/c nu mouse at 5 to 15 mg/kg, ip administered thrice per week for 38 days; format: organism-based; conditions: in vivo, 912 h, dose 5-15 mg/kg, time 38 day; method in brief: as §3
MDA-MB-231 [10] = test: Up regulation of CDH1 mRNA expression in human MDA-MB-231 cells at 50 to 200 nM measured after 24 hrs by RT-PCR analysis; format: functional, cell-based; conditions: dose 50-200 nM
MDA-MB-231 [11] = test: Down regulation of ZEB1 expression in human MDA-MB-231 cells at 50 to 200 nM measured after 48 hrs by Western blot analysis; format: functional, cell-based; conditions: dose 50-200 nM
Method in brief: (§4)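 MDA-MB-231 cells exposed to compound for 48 h; lysates in 2× SDS sample buffer with orthovanadate and NaF, protein by BCA. 5–20 μg resolved on 8–15% SDS-PAGE, PVDF, BSA block, probed for E-cadherin, N-cadherin, ZEB1, vimentin; ECL detection, β-actin internal control, band densitometry. Mean ± SD (n = 3), three experiments.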

MDA-MB-231 [12] = test: Down regulation of VIM expression in human MDA-MB-231 cells at 50 to 200 nM measured after 48 hrs by Western blot analysis; format: functional, cell-based; conditions: dose 50-200 nM; method in brief: as §4
MDA-MB-231 [13] = test: Antimetastatic activity against human MDA-MB-231 cells xenografted in BALB/c nu mouse assessed as down regulation of vimentin expression in tumor tissue at 5 to 15 mg/kg, ip administered thrice per week for 38 days measured 1 week post last dose by H and E staining based immunohistochemical analysis; format: functional, organism-based; conditions: dose 5-15 mg/kg, time 45.0 day; method in brief: as §1
SNU-638 = test: Cytotoxicity against human SNU-638 cells assessed as reduction in cell viability by SRB assay; format: functional, cell-based; method in brief: as §2
[14] = Selectivity ratio of IC50 for human MCF-10A cells to IC50 for human SNU-638 cells
Method in brief: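 Cytotoxicity by SRB assay: cells seeded in 96-well plates and treated with compounds; fixed, stained with 0.4% SRB in 1% acetic acid, dye dissolved in 10 mM Tris (pH 10.0), absorbance read at 515 nm. IC50 by non-linear regression, means of at least three experiments; ratio of MCF10A IC50 to cancer-line IC50.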

MDA-MB-231 [15] = test: Antiinvasive activity in human MDA-MB-231 cells assessed as reduction in cell invasion through matrigel-coated chamber after 24 hrs by diff-quik staining based microscopic analysis; format: functional; conditions: dose 50-400 nM
Method in brief: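 MDA-MB-231 cells pretreated with compound (50–400 nM) for 24 h, harvested into serum-free medium and plated at 0.5–1 × 10⁶ cells/chamber on transwell inserts (8 μm pores) coated with type I collagen and 1:20 Matrigel/PBS; 30% FBS medium as chemoattractant below. After 24 h, invaded cells fixed, Diff-Quik stained, counted in 5 random fields at 200×; three separate experiments.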

MDA-MB-231 [16] = test: Antimetastatic activity against human MDA-MB-231 cells xenografted in BALB/c nu mouse assessed as down regulation of H3K79me2 expression in tumor tissue at 5 to 15 mg/kg, ip administered thrice per week for 38 days measured 1 week post last dose by H and E staining based immunohistochemical analysis; format: functional, organism-based; conditions: dose 5-15 mg/kg, time 45.0 day; method in brief: as §1

O=C(NCC[Se][Se]CCNC(=O)/C(Cc1ccccc1)=N/O)/C(Cc1ccccc1)=N/O
>100: Ratio IC50 [14]
50 nM: IC50 (SNU-638)
80 nM: IC50 (A549)
active: inhibition [1] | Activity (MDA-MB-231 [2]) | Activity (MDA-MB-231 [3]) | Activity (MDA-MB-231 [4]) Dose-dependent effect | Activity (MDA-MB-231 [6]) | Activity (MDA-MB-231 [7]) | Activity (MDA-MB-231 [8]) Dose-dependent effect | Activity (MDA-MB-231 [10]) | Activity (MDA-MB-231 [11]) | Activity (MDA-MB-231 [12]) | Activity (MDA-MB-231 [13]) | Activity (MDA-MB-231 [15]) Dose-dependent effect | Activity (MDA-MB-231 [16])
Non-Toxic: Activity [5] | Activity [9]
